Experimental data published in ChEMBL document CHEMBL1132993, “Novel benzofuran and benzothiophene biphenyls as inhibitors of protein tyrosine phosphatase 1B with antihyperglycemic properties” (J Med Chem, 2000).

Assays:
[1] = biological target: T1, Tyrosine-protein phosphatase non-receptor type 1 (Homo sapiens, UniProt P18031); test: In vitro inhibitory activity against human recombinant protein tyrosine phosphatase 1b (PTP1B)
T1 sequence (P18031 whole entry): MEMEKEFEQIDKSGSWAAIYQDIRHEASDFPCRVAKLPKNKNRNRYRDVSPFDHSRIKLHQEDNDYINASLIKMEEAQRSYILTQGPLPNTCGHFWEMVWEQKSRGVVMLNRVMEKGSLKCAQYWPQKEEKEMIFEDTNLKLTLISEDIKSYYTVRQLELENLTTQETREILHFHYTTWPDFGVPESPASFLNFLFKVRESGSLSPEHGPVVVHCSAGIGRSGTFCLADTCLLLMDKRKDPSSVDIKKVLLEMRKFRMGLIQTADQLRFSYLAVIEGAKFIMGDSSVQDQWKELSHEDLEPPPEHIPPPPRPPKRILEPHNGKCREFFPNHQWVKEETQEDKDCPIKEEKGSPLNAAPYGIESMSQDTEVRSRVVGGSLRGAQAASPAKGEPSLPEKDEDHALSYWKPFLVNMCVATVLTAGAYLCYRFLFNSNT
Summary of the method: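 Recombinant human PTP1B, diluted in pH 7.4 Tris-HCl/EDTA/β-mercaptoethanol buffer, preincubated 10 min at 37 °C with compound in HEPES pH 7.4. Reaction ran 30 min at 37 °C. Released phosphate was read by malachite green-ammonium molybdate at 650 nm, in quadruplicate. IC50 came from four-parameter logistic regression.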

Mus musculus [2] = test: percentage decrease in plasma glucose in the ob/ob mouse model at 100 mg/kg/day administered per orally; type: functional; details: route oral
Summary of the method: (§1)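 Genetically obese C57 B1/6J ob/ob diabetic mice, four to six per group, dosed orally once daily for 4 days. Plasma glucose is expressed as percent change relative to the vehicle-treated group, with p < 0.05 versus vehicle. Changes that are not significant are generally less than -15%. Ciglitazone served as the reference standard.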

Mus musculus [3] = test: percentage decrease in plasma glucose in the ob/ob mouse model at 25 mg/Kg/day administered per orally; type: functional; summary of the method: as §1
[4] = biological target: T2, Tyrosine-protein phosphatase non-receptor type 1 (Homo sapiens) (UniProt P18031); test: In vitro inhibitory activity against recombinant human Protein Tyrosine Phosphatase 1b at a concentration of 1 uM
T2 sequence (whole entry): T1 sequence (P18031 whole entry)
Summary of the method: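 Recombinant human PTP1B was preincubated 10 min at 37 °C with compound at 1 µM, then given 50 µM tri-phosphorylated insulin receptor dodecapeptide for 30 min at 37 °C. Liberated phosphate was measured by malachite green-molybdate absorbance at 650 nm, in quadruplicate. Values are inhibition expressed as percent of phosphatase control.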

Row | IC50 [1] | SMILES | further results
1 | 1200 nM | CCCCc1oc2ccccc2c1C(=O)c1ccc2c(Br)c(OC(Cc3ccccc3)C(=O)O)ccc2c1 (centres undefined) | –
2 | 1100 nM | CCCCc1oc2ccccc2c1C(O)c1ccc2cc(O)ccc2c1 (centres undefined) | –
3 | 160 nM | O=C(O)c1ccccc1C(=O)Nc1cc(-c2ccc(-c3c(Cc4ccccc4)oc4ccccc34)cc2)ccc1O | –
4 | 180 nM | O=C(O)c1ccccc1C(=O)NCCC(Oc1c(Br)cc(-c2ccc(-c3c(Cc4ccccc4)sc4ccccc34)cc2)cc1Br)C(=O)O (centres undefined) | –
5 | 590 nM | O=C(O)[C@H](Cc1ccccc1)Oc1ccc(-c2ccc(-c3c(Cc4ccccc4)oc4ncccc34)cc2)cc1 | –
6 | 54 nM | COC(=O)C(CCNC(=O)c1ccccc1C(=O)O)Oc1c(Br)cc(-c2ccc(-c3c(Cc4ccccc4)sc4ccccc34)cc2)cc1Br (centres undefined) | –
7 | 380 nM | CCCCc1oc2ccccc2c1Cc1ccc2c(I)c(O)ccc2c1 | –
8 | 53 nM | COc1ccc(-c2cc(-c3ccc(-c4c(Cc5ccccc5)sc5ccccc45)cc3)ccc2O[C@H](Cc2ccccc2)C(=O)O)cc1 | –
9 | 52 nM | CCOc1ccc(-c2cc(-c3ccc(-c4c(Cc5ccccc5)sc5ccccc45)cc3)ccc2OCC(=O)O)cc1 | –
10 | 55 nM | O=C(O)[C@H](Cc1ccccc1)Oc1ccc(-c2ccc(-c3c(Cc4ccccc4)oc4ccccc34)cc2)cc1C1CCCC1 | –
11 | 510 nM | CCCCc1oc2ccccc2c1Cc1ccc(-c2ccc(OCn3cnnn3)cc2)cc1 | –
12 | 900 nM | Cc1oc(-c2ccc(C(F)(F)F)cc2)nc1-c1ccc(-c2ccc(OCn3cnnn3)cc2)cc1 | –
13 | 52 nM | O=C(O)[C@@H](Cc1ccccc1)Oc1ccc(-c2ccc(-c3c(Cc4ccccc4)sc4ccccc34)cc2)cc1-c1ccc(Cl)cc1 | –
14 | 320 nM | CCCCc1oc2ccccc2c1Cc1ccc2c(I)c(OC(Cc3ccccc3)C(=O)O)ccc2c1 (centres undefined) | –
15 | 410 nM | Cc1ccc2oc(Cc3ccccc3)c(-c3ccc(-c4ccc(O[C@H](Cc5ccccc5)C(=O)O)cc4)cc3)c2c1 | –
16 | 740 nM | O=C(c1ccccc1)c1oc2ccccc2c1-c1ccc(-c2ccc(O)cc2)cc1 | –
17 | 520 nM | Oc1c(I)cc(-c2ccc(-c3c(Cc4ccccc4)sc4ccccc34)cc2)cc1I | –
18 | 700 nM | CCCCc1sc2ccccc2c1-c1ccc(-c2ccc(O)cc2)cc1 | –
19 | 920 nM | Oc1ccc(-c2ccc(-c3c(Cc4ccccc4)oc4ccccc34)cc2)cc1 | –
20 | 1400 nM | CCCCc1oc2ccccc2c1Cc1ccc2c(Br)c(OCC(=O)O)ccc2c1 | –
21 | 580 nM | Oc1ccc(-c2ccc(-c3c(Cc4ccc(O)cc4O)sc4ccccc34)cc2)cc1 | –
22 | 130 nM | CC[C@H](Oc1c(Br)cc(-c2ccc(-c3c(Cc4ccccc4)oc4ccccc34)cc2)cc1Br)C(=O)O | –
23 | 44 nM | O=C(O)C(CCN1C(=O)c2ccccc2C1=O)Oc1c(Br)cc(-c2ccc(-c3c(Cc4ccccc4)sc4ccccc34)cc2)cc1Br (centres undefined) | –
24 | 170 nM | O=C(O)CCCOc1ccc(-c2ccc(-c3c(Cc4ccccc4)sc4ccccc34)cc2)cc1Br | –
25 | 1600 nM | Cc1oc(-c2ccc(C(F)(F)F)cc2)nc1-c1cccc(-c2ccc(OC(Cc3ccccc3)C(=O)O)cc2)c1 (centres undefined) | –
26 | 28 nM | O=C(O)c1ccc(S(=O)(=O)Oc2ccc(-c3ccc(-c4c(Cc5ccccc5)oc5ccccc45)cc3)cc2C2CCCC2)cc1O | –

More lines, now with the values behind:

Row | SMILES | IC50 [1] | further results
27 | O=C(O)COc1ccc(-c2ccc(-c3c(Cc4ccccc4)sc4ccccc34)cc2)cc1-c1ccccc1 | 100 nM | –
28 | O=C(O)CNc1cc(-c2ccc(-c3c(Cc4ccccc4)oc4ccccc34)cc2)ccc1OCCc1ccccc1 | 82 nM | –
29 | COc1ccc(-c2cc(-c3ccc(-c4c(Cc5ccccc5)sc5ccccc45)cc3)cc(Br)c2OCC(=O)O)c(OC)c1 | 47 nM | –
30 | CCCCc1oc2ccccc2c1C(=O)c1ccc2c(Br)c(OCn3cnnn3)ccc2c1 | 1100 nM | Decrease (Mus musculus [2]): 25%
31 | CCCCCCC(Oc1c(Br)cc(-c2ccc(-c3c(Cc4ccccc4)oc4ccccc34)cc2)cc1Br)C(=O)O (centres undefined) | 23 nM | Decrease (Mus musculus [3]): 27%
32 | CC(=O)Oc1cc(S(=O)(=O)Oc2ccc(-c3ccc(-c4coc5ccccc45)cc3)cc2)ccc1C(=O)O | 1160 nM | –
33 | O=C(O)c1ccc(S(=O)(=O)Oc2c(Br)cc(-c3ccc(-c4c(Cc5ccccc5)sc5ccccc45)cc3)cc2Br)cc1O | – | Decrease (Mus musculus [2]): 25%
34 | Oc1ccc(Cc2sc3ccccc3c2-c2ccc(-c3ccc(O)cc3)cc2)cc1 | 1080 nM | –
35 | O=C(O)[C@H](Cc1ccccc1)Oc1ccc(-c2ccc(-c3c(Cc4ccccc4)oc4ccc(F)cc34)cc2)cc1 | 130 nM | –
36 | COc1cccc(-c2cc(-c3ccc(-c4c(Cc5ccccc5)sc5ccccc45)cc3)ccc2OCC(=O)O)c1OC | 71 nM | –
37 | CCCCc1oc2ccccc2c1Cc1ccc2cc(O)ccc2c1 | 1300 nM | –
38 | O=C(O)c1ccc(S(=O)(=O)Oc2ccc(-c3ccc(-c4c(Cc5ccccc5)oc5ccccc45)cc3)cc2)cc1O | – | Decrease (Mus musculus [3]): 18%
39 | CCCCc1oc2ccccc2c1-c1ccc(-c2ccc(OC(Cc3ccccc3)C(=O)O)cc2)cc1 (centres undefined) | – | Decrease (Mus musculus [2]): 34%
40 | CCCCc1oc2ccccc2c1Cc1ccc2c(Br)c(OC(Cc3ccccc3)C(=O)O)ccc2c1 (centres undefined) | – | Decrease (Mus musculus [2]): 26%
41 | O=C(O)[C@@H](Cc1ccccc1)Oc1ccc(-c2ccc(-c3c(Cc4nccs4)sc4ccccc34)cc2)cc1 | 1160 nM | –
42 | O=C(O)[C@@H](Cc1ccccc1)Oc1ccc(-c2ccc(-c3c(Cc4ccccc4)oc4ccccc34)cc2)cc1 | – | Decrease (Mus musculus [2]): 35%
43 | O=C(O)[C@@H](Cc1ccccc1)Oc1ccc(-c2ccc(-c3c(Cc4ccc(F)cc4)sc4ccccc34)cc2)cc1 | 120 nM | –
44 | Oc1c(Br)cc(-c2ccc(-c3c(Cc4ccccc4)oc4ccccc34)cc2)cc1Br | – | Average inhibition [4]: -43
45 | O=C(O)[C@@H](Cc1ccccc1)Oc1ccc(-c2ccc(-c3c(C(O)c4ccccc4)oc4ccccc34)cc2)cc1 (some centres undefined) | 110 nM | Decrease (Mus musculus [2]): -1%; Decrease (Mus musculus [3]): 21%
46 | O=C(O)C(Cc1ccccc1)Oc1ccc(-c2ccc(-c3c(Cc4ccccc4)oc4ccccc34)cc2)cc1 (centres undefined) | – | Decrease (Mus musculus [2]): 40%
47 | COc1ccc(-c2cc(-c3ccc(-c4c(Cc5ccccc5)sc5ccccc45)cc3)cc(Br)c2OCC(=O)O)cc1 | – | Decrease (Mus musculus [3]): 30%

Row | SMILES | IC50 [1] | further results
48 | Oc1ccc(-c2ccc(-c3c(Cc4ccccc4)oc4ccccc34)cc2)cc1Br | – | Average inhibition [4]: -59
49 | O=C(O)[C@@H](Cc1ccccc1)Oc1ccc(-c2ccc(-c3c(Cc4ccccc4)sc4ccccc34)cc2)cc1 | – | Decrease (Mus musculus [2]): 37%
50 | CC(Cc1ccccc1)(Oc1ccc(-c2ccc(-c3c(Cc4ccccc4)oc4ccccc34)cc2)cc1)C(=O)O (centres undefined) | – | Decrease (Mus musculus [2]): 28%; Decrease (Mus musculus [3]): 30%
51 | CCCCc1sc2ccccc2c1-c1ccc(-c2ccc(O[C@H](Cc3ccccc3)C(=O)O)cc2)cc1 | 170 nM | Decrease (Mus musculus [2]): 27%
52 | O=C(O)COc1c(Br)cc(-c2ccc(-c3c(Cc4ccccc4)sc4ccccc34)cc2)cc1Br | 100 nM | –
53 | CCCCc1sc2ccccc2c1-c1ccc(-c2ccc(O[C@@H](C(=O)O)c3ccccc3)cc2)cc1 | 110 nM | Decrease (Mus musculus [2]): 28%
54 | O=C(O)[C@H](CCN1C(=O)c2ccccc2C1=O)Oc1ccc(-c2ccc(-c3c(Cc4ccccc4)oc4ccccc34)cc2)cc1 | 340 nM | –
55 | O=C(O)[C@H](CCc1ccccc1)Oc1ccc(-c2ccc(-c3c(Cc4ccccc4)oc4ccccc34)cc2)cc1 | 220 nM | –
56 | O=C(O)[C@@H](Cc1ccccc1)Oc1ccc(-c2ccc(-c3c(Cc4ccc(O)cc4O)sc4ccccc34)cc2)cc1 | 120 nM | Decrease (Mus musculus [3]): 20%
57 | O=C(O)CCNc1cc(-c2ccc(-c3c(Cc4ccccc4)oc4ccccc34)cc2)ccc1OCCc1ccccc1 | 140 nM | Decrease (Mus musculus [3]): 17%
58 | C[C@@H](Oc1ccc(-c2ccc(-c3c(Cc4ccccc4)oc4ccccc34)cc2)cc1)C(=O)O | – | Decrease (Mus musculus [2]): 39%; Decrease (Mus musculus [3]): -1%
59 | Cc1oc(-c2ccc(C(F)(F)F)cc2)nc1-c1ccc2c(Br)c(OCC(=O)O)ccc2c1 | 1300 nM | –
60 | COc1ccc(Cc2sc3ccccc3c2-c2ccc(-c3ccc(O[C@H](Cc4ccccc4)C(=O)O)cc3)cc2)c(OC)c1 | – | Decrease (Mus musculus [3]): 24%
61 | CCCCc1oc2ccccc2c1Cc1ccc2c(Br)c(OCn3cnnn3)ccc2c1 | 700 nM | –
62 | O=C(O)[C@@H](Cc1ccccc1)Oc1ccc(-c2ccc(-c3oc4ccccc4c3Cc3ccccc3)cc2)cc1 | 350 nM | –
63 | Cc1oc(-c2ccc(C(F)(F)F)cc2)nc1-c1ccc(-c2ccc(OC(Cc3ccccc3)C(=O)O)cc2)cc1 (centres undefined) | – | Decrease (Mus musculus [3]): 27%
64 | O=C(O)COc1ccc(-c2ccc(-c3c(Cc4ccccc4)oc4ccccc34)cc2)cc1C1CCCC1 | 170 nM | –
65 | COc1ccc(Cc2sc3ccccc3c2-c2ccc(-c3ccc(O[C@H](Cc4ccccc4)C(=O)O)cc3)cc2)cc1OC | 120 nM | Decrease (Mus musculus [3]): 24%
66 | O=C(O)c1ccc(COc2ccc(-c3ccc(-c4c(Cc5ccccc5)oc5ccccc45)cc3)cc2)cc1 | 360 nM | –
67 | COc1ccc(-c2cc(-c3ccc(-c4c(Cc5ccccc5)sc5ccccc45)cc3)cc(-c3ccc(OC)cc3)c2OCC(=O)O)cc1 | – | Decrease (Mus musculus [3]): 26%
68 | O=C(O)[C@@H](Cc1ccccc1)Oc1ccc(-c2ccc(-c3nc4cccnc4n3Cc3ccccc3)cc2)cc1 | – | Average inhibition [4]: -19
